Measurements from ChEMBL document CHEMBL4364287, “Enhanced Inhibition of Influenza A Virus Adhesion by Di- and Trivalent Hemagglutinin Inhibitors” (J Med Chem, 2019).
Active and inactive are the calls of the source. The calls are words filed in the database; no cut-off is given here.

What was measured:
Influenza A virus [1] = assay: Antiviral activity against Influenza A virus WU95 expressing Influenza A virus (A/Netherlands/178/1995(H3N2)) H3 hemagglutinin infected in MDCK2 cells assessed as reduction in virus-induced cytopathogenicity preincubated with virus for 4 hrs followed by cell infection and measured after 3 days by DAPI staining-based assay; type: functional, organism-based
Procedure, shortened: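 WU95 virus was preincubated 4 h at room temperature in Opti-mem with varying compound concentrations. It was then inoculated onto confluent MDCK-II cells at MOI 0.005 and held 3 days with 1 µg/ml TPCK-trypsin to allow multiple rounds of infection. Cells were fixed and DAPI-stained, and monolayers inspected visually; absence of stained cells was taken as cell killing.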

[2] = Inhibition of sensor loaded biotinylated-LAMP1 binding to Influenza A virus (A/Netherlands/178/1995(H3N2)) H3 hemagglutinin expressed in Influenza virus WU95 in presence of NA inhibitor oseltamivir carboxylate by biolayer interferometric analysis
Procedure, shortened: (§1)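 OctetRed BLI: streptavidin sensors were saturated with biotinylated LAMP1 in PBS pH 7.4. They were dipped into WU95 (8 HAU, 2.5 × 10^8 particles per well) preincubated 4 h at room temperature with compound and 10 µM (end concentration) oseltamivir carboxylate. Initial binding rate was compared with a no-compound control.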

[3] = system: Influenza A virus (A/Netherlands/178/1995(H3N2)); assay: Potency index, ratio of compound 7 IC50 to test compound IC50 for inhibition of sensor loaded biotinylated-LAMP1 binding to Influenza A virus (A/Netherlands/178/1995(H3N2)) H3 hemagglutinin expressed in Influenza virus WU95
[4] = system: Influenza A virus (A/duck/Hunan/795/2002(H5N1)); assay: Inhibition of sensor loaded biotinylated-LAMP1 binding to Influenza A virus (A/duck/Hunan/795/2002 (H5N1)) […] expressed in Influenza virus H5N1 by biolayer interferometric analysis relative to control
[5] = Inhibition of sensor loaded biotinylated-LAMP1 binding to Influenza A virus (A/Netherlands/602/2009(H1N1)) […] by biolayer interferometric analysis
[6] = system: Influenza A virus (A/Netherlands/178/1995(H3N2)); assay: Inhibition of sensor loaded biotinylated-LAMP1 binding to Influenza A virus (A/Netherlands/178/1995(H3N2)) H3 hemagglutinin expressed in Influenza virus WU95 at 3 uM in presence of NA inhibitor oseltamivir carboxylate by biolayer interferometric analysis; procedure, shortened: as §1
[7] = system: Influenza A virus (A/Bilthoven/1761/1976(H3N2)); assay: Inhibition of sensor loaded biotinylated-LAMP1 binding to Influenza A virus (A/Bilthoven/1761/1976(H3N2)) H3 hemagglutinin expressed in Influenza virus VI75 at 3 uM by biolayer interferometric analysis
Procedure, shortened: (§2)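 BLI with streptavidin sensors loaded to saturation with biotinylated LAMP1 (PBS, pH 7.4). VI75 virus was preincubated 4 h at room temperature with 3 µM compound, without or with 10 µM oseltamivir carboxylate. Initial virus binding rate was compared with a compound-free control.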

[8] = system: Influenza A virus (A/Bilthoven/1761/1976(H3N2)); assay: Inhibition of sensor loaded biotinylated-LAMP1 binding to Influenza A virus (A/Bilthoven/1761/1976(H3N2)) H3 hemagglutinin expressed in Influenza virus VI75 at 3 uM in presence of NA inhibitor oseltamivir carboxylate by biolayer interferometric analysis; procedure, shortened: as §2
[9] = Inhibition of Influenza A virus (A/Netherlands/178/1995(H3N2)) H3 hemagglutinin expressed in Influenza virus WU95 assessed as reduction in human erythrocytes hemagglutination preincubated for 4 hrs followed by erythrocytes addition and measured after 2 hrs; type: cell-based
Procedure, shortened: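 Four hemagglutination units of virus were preincubated 4 h at room temperature with limiting compound dilutions in the presence of oseltamivir carboxylate. Then 0.5% (v/v) erythrocytes were added for 2 h at 4 °C. The lowest inhibiting concentration was recorded; two experiments were run in duplicate and means are reported.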

[10] = system: Influenza A virus (A/Netherlands/178/1995(H3N2)); assay: Potency index, ratio of compound 8 IC50 to test compound IC50 for Inhibition of Influenza A virus (A/Netherlands/178/1995(H3N2)) H3 hemagglutinin expressed in Influenza virus WU95 assessed as reduction in human erythrocytes hemagglutination; type: cell-based
Influenza A virus [11] = assay: Antiviral activity against Influenza A virus WU95 expressing Influenza A virus (A/Netherlands/178/1995(H3N2)) H3 hemagglutinin infected in MDCK2 cells preincubated with virus for 4 hrs followed by cell infection and measured at 7 hrs post-infection by DAPI staining-based assay; type: functional, organism-based
Procedure, shortened: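 Single-cycle infection: WU95 in Opti-mem was preincubated 4 h at room temperature with varying compound concentrations. Confluent MDCK-II cells were inoculated in triplicate at MOI 0.005 and fixed at 7 h post-infection in methanol (−20 °C, 5 min). Cells were immunostained for nucleoprotein (HB65, Alexa 488 secondary), counterstained with DAPI, and infected cells per well were counted.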

MDCK-II = assay: Cytotoxicity against MDCK2 cells assessed as reduction in cell viability measured after 24 hrs by WST1 assay; type: cell-based, Canis lupus familiaris; conditions: dog
Procedure, shortened: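 MDCK-II cells were incubated 24 h in Opti-mem with compounds at different concentrations. Cell number and viability were then read by WST-1 assay.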

Structure (SMILES): CC(=O)N[C@H]1[C@H](O[C@H]2[C@@H](O)[C@@H](CO)O[C@@H](O[C@H]3[C@H](O)[C@@H](O)[C@H](n4cc(-c5ccc(-c6cn(CCCC(=O)Nc7cccc(-c8cc(-c9cccc(NC(=O)CCCn%10cc(-c%11ccc(-c%12cn([C@@H]%13O[C@H](CO)[C@@H](O[C@@H]%14O[C@H](CO)[C@H](O)[C@H](O[C@@H]%15O[C@H](CO)[C@@H](O[C@@H]%16O[C@H](CO[C@]%17(C(=O)O)C[C@H](O)[C@@H](NC(C)=O)[C@H]([C@H](O)[C@H](O)CO)O%17)[C@H](O)[C@H](O)[C@H]%16O)[C@H](O)[C@H]%15NC(C)=O)[C@H]%14O)[C@H](O)[C@H]%13O)nn%12)cc%11)nn%10)c9)cc(-c9cccc(NC(=O)CCCn%10cc(-c%11ccc(-c%12cn([C@@H]%13O[C@H](CO)[C@@H](O[C@@H]%14O[C@H](CO)[C@H](O)[C@H](O[C@@H]%15O[C@H](CO)[C@@H](O[C@@H]%16O[C@H](CO[C@]%17(C(=O)O)C[C@H](O)[C@@H](NC(C)=O)[C@H]([C@H](O)[C@H](O)CO)O%17)[C@H](O)[C@H](O)[C@H]%16O)[C@H](O)[C@H]%15NC(C)=O)[C@H]%14O)[C@H](O)[C@H]%13O)nn%12)cc%11)nn%10)c9)c8)c7)nn6)cc5)nn4)O[C@@H]3CO)[C@@H]2O)O[C@H](CO)[C@@H](O[C@@H]2O[C@H](CO[C@]3(C(=O)O)C[C@H](O)[C@@H](NC(C)=O)[C@H]([C@H](O)[C@H](O)CO)O3)[C@H](O)[C@H](O)[C@H]2O)[C@@H]1O
- Activity (Influenza A virus [1]): Active
- IC50 [2]: 0.71 µM
- Ratio IC50 [3]: 428
- Imax [4]: 50%
- IC50 [5]: 2.7 µM
- inhibition [6]: Active
- inhibition [7]: Active
- inhibition [8]: Active
- Ki [9]: 9.4 µM
- Ratio IC50 [10]: 38
- IC50 (Influenza A virus [11]): 4.4 µM
- Activity (MDCK-II): Non-Toxic
